Compound activity as filed in PubChem.
Sampled rows, rich in hits. Any-hit rate of the full collection: about 1.5%.
CCR6 antag: CCR6 (human) receptor antagonism | P51684 | CHO-K1 CCR6 PathHunter beta-arrestin, luminescence, CCL20-stimulated | inhibition, % at 20 µM | actives 0.49% (n = 340,000);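 active = compounds whose inhibition of the agonist-driven luminescence signal at 20 µM reaches about 50%, limit read from the data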;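 note: cells stimulated with CCL20 at 14 nM final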
APJ antag: blocks the human apelin receptor APJ; P35414; CHO-K1 APJ beta-arrestin complementation, luminescence; inhibition, % at 20 µM; actives 0.32% (n = 330,000); AID 2521;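 active = inhibition above about 40% at 20 µM, limit read from the data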;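 note: cells challenged with 10 nM apelin-13 agonist together with compound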
EBI2 block: blocks human EBI2 receptor beta-arrestin signaling. EBI2 beta-arrestin recruitment, luminescence, 7a,25-OHC stimulated. inhibition, % at 5 µM. actives 0.81% (n = 360,000). AID 651636; in the data active = inhibition above about 38%;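 note: enzyme fragment complementation signal reports receptor beta-arrestin coupling in cells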
Target sequence (P32249 whole entry, looked up, the tested form may be a part): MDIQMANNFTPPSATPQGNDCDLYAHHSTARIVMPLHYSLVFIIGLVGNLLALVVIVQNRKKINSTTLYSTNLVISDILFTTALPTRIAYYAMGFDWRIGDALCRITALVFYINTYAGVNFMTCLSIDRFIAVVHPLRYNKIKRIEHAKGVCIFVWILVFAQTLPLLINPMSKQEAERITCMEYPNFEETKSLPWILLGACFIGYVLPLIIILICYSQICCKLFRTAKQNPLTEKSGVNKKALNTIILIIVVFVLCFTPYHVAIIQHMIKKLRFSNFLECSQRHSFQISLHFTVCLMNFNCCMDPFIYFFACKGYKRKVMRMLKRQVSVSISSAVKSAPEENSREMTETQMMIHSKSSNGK
APJ ag: agonists of human APJ apelin receptor; P35414; CHO-K1 APJ PathHunter beta-arrestin, luminescence; 0% DMSO wells, 100% apelin; activation, % at 20 µM; actives 0.11% (n = 330,000); AID 2520;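 active = activation more than six SD over the plate average, tested at 20 µM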
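Test system: CHO-K1 APJ beta-arrestin complementation cell line | Compound: Single test compound dose, 20 µM final, 1% DMSO | Incubation: Compound 90 min 25 °C, reagent 1 h | Measured by: beta-gal luminescence | Read-out basis: APJ–arrestin association signal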
CXCR6 block: inhibitors of human CXCR6 receptor; actives 0.36% (n = 360,000); CHO-K1 PathHunter CXCR6 beta-arrestin, luminescence; O00574; AID 602244; inhibition, % at 20 µM; in the data active = inhibition above about 34%, passing the limit was not always enough;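 note: antagonist mode with CXCL16 agonist at 10 nM final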
EBI2 antag conf: confirmation of human EBI2 receptor antagonists; shares compounds with EBI2 block; actives 29% (n = 2,400); EBI2 beta-arrestin luminescence, 7a,25-OHC antagonism; inhibition, % at 5 µM;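 active = inhibition of at least 50%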
EBI2 ag: counter-screen for EBI2 antagonists: EBI2 agonist activity. EBI2-expressing cells, agonist mode, luminescence, 60 min; 0% vehicle, 100% 7α,25-dihydroxycholesterol control. 2,400 tested, under 10 active. shares compounds with EBI2 block. activation, % at 5 µM;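 active = activation of at least 50%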
bGal cs: beta-galactosidase inhibition counter-screen. shares compounds with EBI2 block. purified beta-galactosidase, luminescent Galacton Star, 15 min. inhibition, % at 5 µM. actives 1% (n = 2,400);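 active = replicate-average signal at least 3 plate SD below neutral wells, shown as high inhibition, flagging enzyme-inhibiting false positives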;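 note: higher means stronger loss of beta-gal luminescence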
Numbers stand for hits.

CC(=O)c1ccc(S(=O)(=O)N2CCN(C(=O)CSc3ccc(C)c(C)c3)CC2)cc1 was read as CCR6 antag inactive, APJ antag inactive, EBI2 block 70, APJ ag inactive, CXCR6 block inactive, EBI2 antag conf inactive, EBI2 ag inactive and bGal cs inactive.
Screening CCc1ccc(N2CC(C(=O)Nc3cc(C)ccc3F)CC2=O)cc1 (centres undefined) returned CCR6 antag inactive, APJ antag inactive, EBI2 block 52.7, APJ ag inactive, CXCR6 block inactive, EBI2 antag conf inactive, EBI2 ag inactive and bGal cs inactive.
`CCOC(=O)N1CCN(C(=O)COc2ccc3ccccc3c2Br)CC1` gave CCR6 antag inactive, APJ antag inactive, EBI2 block 51.6, APJ ag inactive, CXCR6 block inactive, EBI2 antag conf inactive, EBI2 ag inactive and bGal cs inactive.
Screening COc1ccc(-n2c(Cc3cccn3C)nnc2SCC(=O)Nc2cccc(F)c2)cc1 returned CCR6 antag inactive, APJ antag inactive, EBI2 block 56, APJ ag inactive, CXCR6 block inactive, EBI2 antag conf inactive, EBI2 ag inactive and bGal cs inactive.
For CCOc1ccc(NC(=S)Nc2ccc(C)c([N+](=O)[O-])c2)cc1 the results were CCR6 antag inactive, APJ antag inactive, EBI2 block 64.8, APJ ag inactive, CXCR6 block inactive, EBI2 antag conf 65.8, EBI2 ag inactive and bGal cs inactive.
Screening C=CCn1c(C2CC2)n[nH]c1=S returned CCR6 antag inactive, APJ antag inactive, EBI2 block inactive, APJ ag inactive and CXCR6 block inactive.
C=CCNc1oc(Cc2cccc3ccccc23)nc1C#N was read as CCR6 antag inactive, APJ antag inactive, EBI2 block inactive, APJ ag inactive and CXCR6 block inactive.
Screening CN1CCN(C(=O)CSc2ccc(Cl)cc2)CC1 returned CCR6 antag inactive, APJ antag inactive, EBI2 block 47, APJ ag inactive, CXCR6 block inactive, EBI2 antag conf inactive, EBI2 ag inactive and bGal cs inactive.
`CC(C)Oc1cc(F)ccc1-c1cc(C(=O)Nc2ccc(C(C)C)cc2)[nH]n1` gave EBI2 block 54, CXCR6 block inactive, EBI2 antag conf inactive, EBI2 ag inactive and bGal cs inactive.
Screening Cc1ccc(-n2c(Cc3cccn3C)nnc2SCC(=O)NCc2ccc3c(c2)OCO3)cc1 returned CCR6 antag inactive, APJ antag inactive, EBI2 block 45, APJ ag inactive, CXCR6 block inactive, EBI2 antag conf inactive, EBI2 ag inactive and bGal cs inactive.
For CC(NCC(O)COc1ccc2ccccc2c1)c1ccccc1 (centres undefined) the results were CCR6 antag inactive, APJ antag inactive, EBI2 block 46.2, APJ ag inactive, CXCR6 block inactive, EBI2 antag conf inactive, EBI2 ag inactive and bGal cs inactive.
O=C(CSC1=Nc2ccccc2C2=NC(c3ccccc3)C(=O)N12)NC1CCCCC1 (centres undefined) was read as CCR6 antag inactive, APJ antag inactive, EBI2 block inactive, APJ ag inactive and CXCR6 block inactive.
`Cn1c(N)c(C(=O)COC(=O)Cc2cccc(C(F)(F)F)c2)c(=O)n(C)c1=O` gave CCR6 antag inactive, APJ antag inactive, EBI2 block inactive, APJ ag inactive and CXCR6 block inactive.
For Cc1ccc(Nc2nnc(SC(C)C(=O)NCC3CCCO3)s2)cc1C (centres undefined) the results were CCR6 antag inactive, APJ antag inactive, EBI2 block 46.2, APJ ag inactive, CXCR6 block inactive, EBI2 antag conf inactive, EBI2 ag inactive and bGal cs inactive.
CC1=C(C(=O)OCc2ccccc2)C(c2ccccc2)NC(=O)N1 (centres undefined) was read as CCR6 antag inactive, APJ antag inactive, EBI2 block inactive, APJ ag inactive and CXCR6 block inactive.
CCCc1nc2ccc(C)cn2c1Cc1ccc(C)cc1 was read as EBI2 block inactive and CXCR6 block inactive.
Screening CCc1ccc(NC(=S)Nc2cccc(OC)c2)cc1 returned CCR6 antag inactive, APJ antag inactive, EBI2 block 49.8, APJ ag inactive, CXCR6 block inactive, EBI2 antag conf inactive, EBI2 ag inactive and bGal cs inactive.
COc1ccc(C2=CC(=O)CC(c3ccccc3)C2)cc1 (centres undefined) was read as CCR6 antag inactive, APJ antag inactive, EBI2 block inactive, APJ ag inactive and CXCR6 block inactive.
CCCCn1nnnc1C(c1ccccc1)N1CCN(C/C=C/c2ccccc2)CC1 (centres undefined) was read as EBI2 block 46, CXCR6 block inactive, EBI2 antag conf inactive, EBI2 ag inactive and bGal cs inactive.
`Cc1nc(NCCOc2ccccc2)sc1C(=O)Nc1ccccc1` gave CCR6 antag inactive, APJ antag inactive, EBI2 block inactive, APJ ag inactive and CXCR6 block inactive.
`O=C(CCc1ccccc1)Nc1ccc2ccccc2n1` gave CCR6 antag inactive, APJ antag inactive, EBI2 block 72, APJ ag inactive, CXCR6 block inactive, EBI2 antag conf inactive, EBI2 ag inactive and bGal cs inactive.
For CCNC(=O)C1(C)CCN(Cc2ccccc2C#N)C1 (centres undefined) the results were EBI2 block inactive and CXCR6 block inactive.
Screening COc1ccc([C@H]2CC(=O)C=C(c3cccc(Br)c3)C2)cc1OC returned CCR6 antag inactive, APJ antag inactive, EBI2 block inactive, APJ ag inactive and CXCR6 block inactive.
COc1ccc(S(=O)(=O)Nc2cccc3c2O[C@H](CN(C)Cc2ccc(Cl)c(Cl)c2)[C@@H](C)CN([C@H](C)CO)C3=O)cc1 was read as CCR6 antag inactive, APJ antag inactive, EBI2 block 60, APJ ag inactive, CXCR6 block inactive, EBI2 antag conf 59, EBI2 ag inactive and bGal cs inactive.
`CCC(C)NC(=O)c1cn(CC)c2cc(N3CCN(C(=O)c4ccco4)CC3)c(F)cc2c1=O` (centres undefined) gave CCR6 antag inactive, APJ antag inactive, EBI2 block inactive, APJ ag inactive and CXCR6 block inactive.
Screening Cc1nc2cc(-c3ccc(Cl)cc3)nn2c(C)c1CCC(=O)NCc1ccco1 returned CCR6 antag inactive, APJ antag inactive, EBI2 block 49.7, APJ ag inactive, CXCR6 block inactive, EBI2 antag conf inactive, EBI2 ag inactive and bGal cs inactive.
`CCOC(=O)C1CCN(C(=O)/C=C/c2ccccc2)CC1` gave CCR6 antag inactive, APJ antag inactive, EBI2 block 64.6, APJ ag inactive, CXCR6 block inactive, EBI2 antag conf 51.2, EBI2 ag inactive and bGal cs inactive.
